Here are results for two molecules from ChEMBL document CHEMBL4732140, “Single-step fluorescent probes to detect decrotonylation activity of HDACs through intramolecular reactions” (Eur J Med Chem, 2021).

Assay [1] deals with NAD-dependent protein deacylase sirtuin-5, mitochondrial (Homo sapiens) (UniProt Q9NXA8). Nature of the assay: Substrate activity at recombinant human SIRT5 assessed as decrotonylation by measuring increase in fluorescence intensity at 10 uM in presence of NAD+ by fluorescence photometric method. Summed up:
(§1)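 Recombinantly expressed, purified sirtuin (40 ng/μl) incubated with probe (10 μM, from 5 mM DMSO stock) and NAD+ at 37 °C in 20 mM HEPES pH 8.0 with 1 mM MgCl2, 2.7 mM KCl, 150 mM NaCl. Fluorescence read with excitation 480 nm, emission 545 nm.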

Assay [2] concerns the target T1, NAD-dependent protein deacetylase sirtuin-3, mitochondrial (Homo sapiens) (UniProt Q9NTG7).
T1 sequence (whole entry): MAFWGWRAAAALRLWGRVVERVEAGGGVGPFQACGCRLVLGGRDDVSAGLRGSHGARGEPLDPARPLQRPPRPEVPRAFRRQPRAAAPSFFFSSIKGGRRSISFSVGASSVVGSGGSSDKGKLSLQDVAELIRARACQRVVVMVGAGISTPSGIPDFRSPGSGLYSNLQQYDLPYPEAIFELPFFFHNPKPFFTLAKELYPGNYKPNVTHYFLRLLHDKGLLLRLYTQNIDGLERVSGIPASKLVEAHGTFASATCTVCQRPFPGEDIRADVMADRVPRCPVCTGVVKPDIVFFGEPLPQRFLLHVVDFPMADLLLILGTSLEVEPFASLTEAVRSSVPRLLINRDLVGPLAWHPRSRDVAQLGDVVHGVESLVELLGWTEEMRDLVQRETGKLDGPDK
Nature of the assay: Substrate activity at recombinant human SIRT3 assessed as decrotonylation by measuring increase in fluorescence intensity at 10 uM in presence of NAD+ by fluorescence photometric method. Summed up:
as §1

The target of assay [3] is T2, NAD-dependent protein deacetylase sirtuin-1 (Homo sapiens) (UniProt Q96EB6).
T2 sequence (whole entry): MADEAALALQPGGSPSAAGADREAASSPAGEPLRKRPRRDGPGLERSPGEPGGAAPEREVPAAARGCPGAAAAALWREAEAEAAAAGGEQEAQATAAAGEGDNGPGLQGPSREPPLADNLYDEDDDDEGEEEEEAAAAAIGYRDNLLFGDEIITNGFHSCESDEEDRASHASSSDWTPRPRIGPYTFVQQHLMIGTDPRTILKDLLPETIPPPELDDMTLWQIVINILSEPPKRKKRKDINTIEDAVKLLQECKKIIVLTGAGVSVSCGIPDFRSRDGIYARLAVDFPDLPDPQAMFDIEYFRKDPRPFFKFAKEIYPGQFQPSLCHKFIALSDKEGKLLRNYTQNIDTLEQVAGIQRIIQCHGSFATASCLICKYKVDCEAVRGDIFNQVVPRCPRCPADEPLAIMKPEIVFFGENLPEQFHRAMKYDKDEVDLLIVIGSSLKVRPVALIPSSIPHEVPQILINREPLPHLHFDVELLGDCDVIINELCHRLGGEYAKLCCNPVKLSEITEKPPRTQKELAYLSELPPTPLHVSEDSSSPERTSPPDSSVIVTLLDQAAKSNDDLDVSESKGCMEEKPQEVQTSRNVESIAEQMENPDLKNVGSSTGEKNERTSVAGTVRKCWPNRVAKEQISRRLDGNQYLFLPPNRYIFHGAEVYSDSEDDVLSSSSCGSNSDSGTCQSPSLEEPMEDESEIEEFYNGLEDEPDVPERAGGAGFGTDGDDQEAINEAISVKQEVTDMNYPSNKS
Nature of the assay: Substrate activity at recombinant human SIRT1 assessed as decrotonylation by measuring increase in fluorescence intensity at 10 uM in presence of NAD+ by fluorescence photometric method. Summed up: as §1

The target in assay [4] is NAD-dependent protein deacylase sirtuin-6 (Homo sapiens) (UniProt Q8N6T7). Nature of the assay: Substrate activity at recombinant human SIRT6 assessed as decrotonylation by measuring increase in fluorescence intensity at 10 uM in presence of NAD+ by fluorescence photometric method. Summed up: as §1
Assay [5] addresses T3, NAD-dependent protein deacetylase sirtuin-2 (Homo sapiens) (UniProt Q8IXJ6).
T3 sequence (whole entry): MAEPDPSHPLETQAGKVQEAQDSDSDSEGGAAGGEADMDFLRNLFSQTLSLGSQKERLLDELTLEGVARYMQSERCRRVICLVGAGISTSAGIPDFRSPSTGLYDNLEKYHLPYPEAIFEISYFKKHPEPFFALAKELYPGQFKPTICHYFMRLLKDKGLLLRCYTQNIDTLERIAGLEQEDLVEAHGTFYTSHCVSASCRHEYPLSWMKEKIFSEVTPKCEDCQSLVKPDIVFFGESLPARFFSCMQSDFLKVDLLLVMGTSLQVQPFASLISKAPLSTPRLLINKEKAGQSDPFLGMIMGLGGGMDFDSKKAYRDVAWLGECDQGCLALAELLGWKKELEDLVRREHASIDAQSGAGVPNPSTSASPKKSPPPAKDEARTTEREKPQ
Nature of the assay: Substrate activity at recombinant human SIRT2 assessed as decrotonylation by measuring increase in fluorescence intensity at 10 uM in presence of NAD+ by fluorescence photometric method. The conditions noted are these: time hrs <=3, TDE = time-dependent effect. Summed up: as §1

Assay [6] addresses T3, NAD-dependent protein deacetylase sirtuin-2 (Homo sapiens). Nature of the assay: Substrate activity at recombinant human SIRT2 assessed as decrotonylation by measuring absorption peak for formation of N-NBD at 10 uM measured after 3 hrs in presence of NAD+ by UV-VS absorption spectra analysis. Summed up:
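Probe (10 μM, from 5 mM DMSO stock) reacted with recombinant purified Sirt2 (40 ng/μl) and 200 μM NAD+ in 20 mM HEPES pH 8.0 (1 mM MgCl2, 2.7 mM KCl, 150 mM NaCl) at 37 °C for 3 h. Absorbance spectra collected from 300 to 550 nm before and after the reaction.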

Assay [7] can be described thus: Binding affinity to histidine at 10 uM by fluorescence photometric method. Summed up: (§2)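 Interferent test: probe at 10 μM treated with each species (amino acids, butylamine) at 100 μM, no enzyme; fluorescence spectra of the reaction mixtures recorded (excitation 480 nm).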
The nature of assay [8]: Binding affinity to cysteine at 10 uM by fluorescence photometric method. Summed up:
as §2

The target in assay [9] is T3, NAD-dependent protein deacetylase sirtuin-2 (Homo sapiens). Nature of the assay: Substrate activity at recombinant human SIRT2 assessed as decrotonylation by measuring increase in fluorescence intensity at 10 uM measured after 3 hrs in presence of NAD+ by fluorescence photometric method relative to control. Summed up: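 Probe (10 μM) incubated 3 h at 37 °C with recombinant Sirt2 (40 ng/μl) and 200 μM NAD+ in 20 mM HEPES pH 8.0 with salts. Emission scanned 510–600 nm (excitation 480 nm, slit 5 nm). Signal compared with controls lacking enzyme and/or NAD+, and with probe alone; fold increase derived.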

The nature of assay [10]: Binding affinity to lysine at 10 uM by fluorescence photometric method. Summed up: as §2

The source made the active and inactive calls. The rule behind the calls is not given here.

Sequence of NAD-dependent protein deacylase sirtuin-6 (Homo sapiens) (Q8N6T7 whole entry): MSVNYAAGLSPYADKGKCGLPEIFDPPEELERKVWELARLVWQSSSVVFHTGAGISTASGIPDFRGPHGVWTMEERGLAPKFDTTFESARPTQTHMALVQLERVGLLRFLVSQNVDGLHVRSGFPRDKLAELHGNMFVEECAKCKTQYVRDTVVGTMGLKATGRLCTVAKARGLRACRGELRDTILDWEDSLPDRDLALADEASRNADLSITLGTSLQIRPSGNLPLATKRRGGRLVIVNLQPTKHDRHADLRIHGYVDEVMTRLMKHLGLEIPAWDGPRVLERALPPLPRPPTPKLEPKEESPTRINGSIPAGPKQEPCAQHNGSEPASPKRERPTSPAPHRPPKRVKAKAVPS
Sequence of NAD-dependent protein deacylase sirtuin-5, mitochondrial (Homo sapiens) (Q9NXA8 37-310 limits assumed): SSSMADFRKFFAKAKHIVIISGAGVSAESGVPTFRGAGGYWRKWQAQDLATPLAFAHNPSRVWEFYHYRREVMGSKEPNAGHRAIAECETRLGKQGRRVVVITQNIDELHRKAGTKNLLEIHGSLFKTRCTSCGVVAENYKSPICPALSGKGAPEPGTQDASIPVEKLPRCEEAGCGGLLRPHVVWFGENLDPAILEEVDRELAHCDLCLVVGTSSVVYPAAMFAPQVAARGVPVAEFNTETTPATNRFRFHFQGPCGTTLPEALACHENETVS

`C/C=C/C(=O)NCCCC[C@H](NC(=O)CNC(=O)[C@H](CC(C)C)NC(C)=O)C(=O)NCCOCCOc1ccc([N+](=O)[O-])c2nonc12`: the outcome in assay [1], in assay [2] and in assay [4] was inactive. In assay [3], the outcome was Active.
For the molecule `C/C=C/C(=O)NCCCC[C@H](NC(=O)OC(C)(C)C)C(=O)NCCOCCOc1ccc([N+](=O)[O-])c2nonc12`, the Activity result in assay [5] was “Tde”; in assay [6], 480 nm. In addition, the outcome in assay [1], in assay [7], in assay [2], in assay [8], in [4] and in assay [10] was inactive. Also, the result in [3] was Active. Also, the fold change (FC) in assay [9] was 5.
